The subject of assay [1] is MCF7. Nature of the assay: Cell cycle arrest in BrdU pulse-labelled human MCF7 cells assessed as accumulation at late G2/M phase at 500 to 5000 nM after 24 hrs by propidium iodide staining based flow cytometry. Format: functional.
A short description of assay [2]: Cytotoxicity against human G361 cells assessed as reduction in cell viability after 72 hrs by calcein AM staining based fluorescence assay. The settings on record: G-361, 72 h. Type of assay: functional. An outline of the steps: (§1)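 Cells were grown in DMEM with 10% FBS, penicillin and streptomycin at 37 °C in 5% CO2. Three doses were tested in triplicate for 72 h.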

The test system of assay [3] is MCF7. Nature of the assay: Cell cycle arrest in BrdU pulse-labelled human MCF7 cells assessed as accumulation at subG1 phase at 500 to 5000 nM after 24 hrs by propidium iodide staining based flow cytometry. Type of assay: functional. On the technique in general: In flow cytometry, cells or beads pass a laser one at a time.
Assay [4] has as its target Cyclin-dependent kinase 2/cyclin E1 (Homo sapiens, UniProt P24941). Nature of the assay: Inhibition of CDK2/Cyclin E (unknown origin) expressed in sf9 cells using histone H1 as substrate in presence of [gamma33P]-ATP. Format: cell-based.
For a further assay, the system named is HCT-116. The experiment in a line: (§2) Cytotoxicity against human HCT116 cells assessed as reduction in cell viability after 72 hrs by calcein AM staining based fluorescence assay. Format: functional. The procedure, abridged: (§3)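 Cells were grown in DMEM with 10% FBS, penicillin and streptomycin at 37 °C in 5% CO2. Three doses were tested in triplicate for 72 h. Live cells were read by Calcein AM fluorescence at 485/538 nm.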

Assay [5] can be described thus: as §2. Format: functional. The settings on record: HCT-116, 72 h. The procedure, abridged:
as §3

Assay [6] has as its system MCF7. The experiment in a line: Cytotoxicity against human MCF7 cells assessed as reduction in cell viability after 72 hrs by calcein AM staining based fluorescence assay. Format: functional. The procedure, abridged:
as §1

Assay [7] deals with MCF7. The experiment in a line: Cell cycle arrest in BrdU pulse-labelled human MCF7 cells assessed as decrease in cells at S phase at 500 to 5000 nM after 24 hrs by propidium iodide staining based flow cytometry. Type of assay: functional.
Assay [8] has as its system MCF7. Nature of the assay: Cell cycle arrest in BrdU pulse-labelled human MCF7 cells assessed as accumulation at late S phase at 500 to 5000 nM after 24 hrs by propidium iodide staining based flow cytometry. Type of assay: functional.
In assay [9] the test system is MCF7. Nature of the assay: Cell cycle arrest in BrdU pulse-labelled human MCF7 cells assessed as accumulation at late G2/M phase at 2500 to 20000 nM after 24 hrs by propidium iodide staining based flow cytometry. Type of assay: functional.
Assay [10] deals with MCF7. The experiment in a line: Cell cycle arrest in BrdU pulse-labelled human MCF7 cells assessed as accumulation at late S phase at 2500 to 20000 nM after 24 hrs by propidium iodide staining based flow cytometry. Format: functional.
For assay [11], the system named is MCF7. The experiment in a line: Cell cycle arrest in BrdU pulse-labelled human MCF7 cells assessed as decrease in cell at S phase at 2500 to 20000 nM after 24 hrs by propidium iodide staining based flow cytometry. Format: functional.
The subject of the next assay is K562. The experiment in a line: Cytotoxicity against human K562 cells assessed as reduction in cell viability after 72 hrs by calcein AM staining based fluorescence assay. Format: functional. The settings on record: K562, 72 h. An outline of the steps: as §1
Assay [12] relates to MCF7. The experiment in a line: Cell cycle arrest in BrdU pulse-labelled human MCF7 cells assessed as accumulation at subG1 phase at 2500 to 20000 nM after 24 hrs by propidium iodide staining based flow cytometry. Format: functional.

The values below come from ChEMBL document CHEMBL3774312, “5-Substituted 3-isopropyl-7-[4-(2-pyridyl)benzyl]amino-1(2)H-pyrazolo[4,3-d]pyrimidines with anti-proliferative activity as potent and selective inhibitors of cyclin-dependent kinases” (Eur J Med Chem, 2016).

A word on the pIC50: it is −log10 of the IC50, conventionally taken in molar units.

pIC50: −log10 of the molar value. Activity calls are given as the source filed them. The calls are words filed in the database; no cut-off is given here.

Take `CC(C)c1n[nH]c2c(NCc3ccc(-c4ccccn4)cc3)ncnc12`: the result with MCF7 [1], in the assay with MCF7 [3], in the assay on MCF7 [7] and with MCF7 [8] was Active. Further, the pIC50 is 6.06 in assay [2], 6.71 in assay [4] and 5.91 in [5]. Further, the Activity entry in the assay on HCT-116 and with MCF7 [6] was “Dose-dependent effect” each time.

Turning to `COc1ccc(CNc2nc(NCc3ccc(-c4ccccn4)cc3)c3[nH]nc(C(C)C)c3n2)cc1`, the pIC50 is 5.13 in assay [2]; 5.83 in assay [4]; 4.76 in [5]; 5.40 in the assay with K562; 5.28 with MCF7 [6] (MCF7, 72 h). Besides, the outcome in the assay with MCF7 [9], in the assay on MCF7 [10], in the assay on MCF7 [11] and in the assay on MCF7 [12] was Active. For the same compound, the Activity entry in the assay with HCT-116 and with MCF7 [6] was “Dose-dependent effect” in each case.
